Screening data: PubChem, several laboratories
Yeast superoxide – reduction of superoxide in aged yeast, primary screen, HTS; S. cerevisiae aged cells, superoxide DHE fluorescence; hits give low values; superoxide response (% of plate mean), % at 10 µM; hit rate 0.18% among 330,000;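 active means superoxide response under a set limit, about three screen SD below normal, cut at about 65% in these data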;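 further: yeast aged for seven days with compound at 30 °C before DHE staining; 100% = average MFI of all compound-treated wells on the plate with controls excluded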
NRP1-CendR mod – modulators of CendR peptide binding to NRP-1, primary screen, biochemical, fluorescence polarization, uHTS; Neuropilin-1 (Homo sapiens), O14786; FAM-RPARPAR peptide binding to NRP-1; inhibition, % at 25 µM; hit rate 0.85% among 360,000;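 active means inhibition or corrected inhibition above about 18%, plus a signal ratio from 0.5 to 1.5, limit read from the data, passing the limit was not always enough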
Target sequence (O14786 whole entry, looked up): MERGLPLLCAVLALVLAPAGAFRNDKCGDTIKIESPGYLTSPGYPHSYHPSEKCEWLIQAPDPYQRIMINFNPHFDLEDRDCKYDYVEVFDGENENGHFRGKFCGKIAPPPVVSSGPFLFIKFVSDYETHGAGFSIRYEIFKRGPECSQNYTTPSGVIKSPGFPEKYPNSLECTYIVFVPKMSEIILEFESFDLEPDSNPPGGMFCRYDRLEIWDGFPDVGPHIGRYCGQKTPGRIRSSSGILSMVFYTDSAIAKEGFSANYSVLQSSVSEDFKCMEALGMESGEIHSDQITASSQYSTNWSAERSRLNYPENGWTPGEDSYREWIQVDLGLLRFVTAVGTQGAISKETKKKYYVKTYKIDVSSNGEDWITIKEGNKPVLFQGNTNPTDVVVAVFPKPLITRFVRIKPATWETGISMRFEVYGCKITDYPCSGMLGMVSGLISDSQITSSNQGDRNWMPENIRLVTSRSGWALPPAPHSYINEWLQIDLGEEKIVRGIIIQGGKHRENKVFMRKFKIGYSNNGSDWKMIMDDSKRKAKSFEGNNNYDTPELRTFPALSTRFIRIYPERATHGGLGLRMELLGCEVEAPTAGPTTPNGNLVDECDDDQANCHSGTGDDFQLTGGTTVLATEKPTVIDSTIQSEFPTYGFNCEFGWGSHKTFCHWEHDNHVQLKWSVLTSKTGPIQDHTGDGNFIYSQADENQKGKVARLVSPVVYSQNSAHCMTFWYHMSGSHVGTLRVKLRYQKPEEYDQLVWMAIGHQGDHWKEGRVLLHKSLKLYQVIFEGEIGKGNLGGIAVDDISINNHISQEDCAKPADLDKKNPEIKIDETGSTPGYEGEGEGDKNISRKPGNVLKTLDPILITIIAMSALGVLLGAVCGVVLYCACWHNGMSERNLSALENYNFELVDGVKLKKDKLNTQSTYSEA
AI-2 QS mod – Vibrio harveyi AI-2 quorum sensing modulators, primary screen, JMH597 strain, luminescence/OD600 ratio; Vibrio harveyi JMH597 AI-2 luminescence/OD600 ratio, 9 h; hits give low values; strain lacks LuxN and CqsS sensors; 0 = neutral-control median; activity change, % at 7.5 µM; hit rate 0.4% among 300,000; AID 2094, 2009; in the data active means activity change below about -75%, passing the limit was not always enough; inconclusive means no clear call, values can overlap the other calls;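 further: luminescence divided by OD600 gain over 9 h not by final OD600 alone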
HIF activator – HIF pathway transcriptional activators, primary screen, cell-based, U2OS HRE-luciferase, luminescence. activation, % at 7.5 µM (by protocol). hit rate 0.32% among 300,000. U2OS HRE-luciferase reporter; normalized: DMSO 0%, desferrioxamine 100%;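 active means mean activation of at least 10% of the iron chelator positive control signal, with at least half of replicates also reaching 10%; inconclusive means mean and replicate majority disagree about reaching 10%; inactive means mean and most replicates under 10%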
V-ATPase pHluor – regulators of yeast V-ATPase proton pumping, primary screen, pHLuorin cytosolic pH fluorescence; S. cerevisiae; response, % at 10 µM; hit rate 0.37% among 350,000; AID 504577, 2011; in the data active means response mostly above about 7.3%, no sharp cut-off; inactive means mostly below about 5.4%; further: actives read high
T cruzi repl – inhibitors of intracellular T. cruzi growth, primary screen, luminescence, NIH3T3 host cells. T. cruzi beta-gal in NIH3T3, 90 h. inhibition, % (concentration not given with the values). hit rate 1.4% among 300,000. AID 1885, 2009;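 active means mean inhibition across valid replicates above about 55%, limit read from the data; inconclusive means mean below that limit but half or more replicates reach it; inactive means mean below it, under half of replicates reach it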;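 further: signal also drops with host cell toxicity which is not excluded here; 0% = plate median of DMSO wells and 100% = zero luminescence signal; higher percent means less beta-gal luminescence so fewer parasites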
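compound dosing = single 50 nL compound addition per well in DMSO | material = NIH/3T3 host cells with β-galactosidase reporter T. cruzi | input = 5,000 host fibroblasts per well | timing = ≥90 h infection period, 3 h prior cell attachment | read-out basis = percent inhibition of parasite-derived β-gal signal | detection = GalScreen β-gal luminescence, detergent lysis, 60 min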
The depositor's hits bear a star; u = inconclusive; x = not tested or not shown. In the library only some 3% were active in any assay of this set; here they are far more common.

SMILES	Yeast superoxide	NRP1-CendR mod	AI-2 QS mod	HIF activator	V-ATPase pHluor	T cruzi repl
COc1cc(CN(C)CCc2ccccc2)ccc1OCc1ccccc1	119.4	-25.9	24.5	0.6	3.9	63.2*
Cn1c(N)c(C(=O)c2ccc(Cl)cc2)c(=O)n(C)c1=O	86.8	3.9	34.2	-0.3	3.4	4.9
CC1(C)CC(=O)C(C(c2ccc(F)cc2)C2C(=O)CC(C)(C)CC2=O)C(=O)C1	108.6	13.6	3.9	-0.7	-1.7	-19.3
Cc1[nH]c(-c2ccccn2)nc(=S)c1Cl	90.5	4.8	-88.2*	0.7	1.1	-13.0
CCOC(=O)c1c(NC(=O)/C=C\C(=O)O)sc(C)c1-c1ccccc1	105.8	-13.9	1.0	0.1	-0.6	-14.2
CCOc1ccc(C2Nc3ccc4ccccc4c3-c3c2c(=O)oc2ccccc32)cc1 (stereo unspecified)	113.1	6.0	6.9	0.3	-1.9	65.7*
CCOC(=O)CCn1c(CC(=O)OCC)nc2ccccc21	102.6	-1.4	5.6	0.1	5.0	9.5
CCOCC(=O)OCC(=O)Nc1cc(OC)c([N+](=O)[O-])cc1C	108.0	-6.9	0.2	-0.2	-0.4	-6.2
Cc1cccc2cc(CN(Cc3ccco3)C(=O)Nc3cccc(C#N)c3)c(Cl)nc12	103.0	-17.1	-2.0	-0.4	0.4	60.2*
CC1=C(C(=O)N2CCCCCC2)CC(CC(=O)NCCCN(C)C)C(=O)N1CCCN1CCCC1=O (stereo unspecified)	x	0.4	x	x	x	x
Cc1cc(C)c(S(=O)(=O)/N=C2\C=C(Nc3ccc(C(=O)O)cc3)C(=O)c3ccccc32)c(C)c1	105.1	22.8	38.0	-4.1	0.3	16.8
Cc1c(C(=O)NCc2cccnc2)oc2c1C(=O)CC(C)(C)C2	96.9	5.9	14.7	-0.4	-1.0	-6.3
CCOCCCN1C(=O)C(O)=C(C(C)=O)C1c1cccs1 (stereo unspecified)	113.5	3.1	22.4	-1.4	2.8	-6.7
Cc1ccc2sc(N(CCCN(C)C)C(=O)c3ccc(S(=O)(=O)N(C)C)cc3)nc2c1C	106.4	6.4	6.6	0.1	-0.2	37.9
O=C(OCn1ncc(Cl)c(Cl)c1=O)c1ccccc1Cl	89.9	-8.6	5.2	-3.0	4.6	58.3*
O=C(NCCS(=O)(=O)NCc1cccs1)c1ccccc1	x	-5.2	x	x	-3.5	x
CCN(C[C@H]1N[C@@](Cc2ccccc2)(C(=O)OC)[C@H]2C(=O)N(Cc3ccccc3)C(=O)[C@@H]12)S(=O)(=O)c1ccc(OC)cc1	118.7	26.1*	x	x	-2.9	x
Cc1cc(C)c2cc(C#N)c(NCCOC(=O)c3ccccc3C)nc2c1	99.3	7.8	6.0	-0.3	-4.9	23.0
Cc1ccc(-c2csc(NCCc3nc4cc(Cl)c(Cl)cc4n3CCCO)n2)cc1	88.9	1.9	32.7	-0.3	0.8	-21.6
NC(N)=N/N=C/c1cccc(Cl)c1Cl	104.9	14.5	6.7	-1.2	-1.8	54.6*
CN(Cc1ccccc1)C(=O)CCSc1nc(-c2ccc3c(c2)OCO3)cc(C(F)(F)F)n1	111.6	-3.5	27.0	-0.2	-1.1	40.6
CC(/C=N\NC(=O)c1cccnc1)c1ccccc1 (stereo unspecified)	94.0	32.9*	5.5	x	-2.7	0.6
O=C(CCC(=O)c1cccs1)NNC(=O)c1ccccc1Cl	94.2	27.0*	x	x	-0.8	x
O=C(COc1ccc2c3c(c(=O)oc2c1)CCCC3)NCCN1CCOCC1	87.6	24.5*	9.9	0.9	7.2	-2.9
O=c1cc(-c2ccccc2)cc(-c2ccccc2)n1O	70.2	-9.3	-82.1*	-1.0	-1.4	-22.1
SMILES	Yeast superoxide	NRP1-CendR mod	AI-2 QS mod	HIF activator	V-ATPase pHluor	T cruzi repl
CCOC(=O)Nc1ccc(OCc2nnc3c4ccccc4c(C)nn23)cc1	95.2	-18.9	-59.6	-0.5	-0.5	-0.5
O=C(NCCO)C(c1ccccc1)c1ccccc1	105.8	-10.1	-10.2	-0.3	4.3	6.7
CCN(CC)CCn1c2ccccc2c2cnc(N)c(C#N)c21	111.0	-11.4	11.6	24.9*	3.0	65.2*
COc1ccc(N2CCN(C(=O)c3ccc(Br)cc3)CC2)c([N+](=O)[O-])c1	112.6	16.4*	19.6	-0.1	-0.1	14.3
CC(OC(=O)c1cnccn1)C(=O)c1ccccc1 (stereo unspecified)	97.0	13.1	4.6	-10.0	-0.9	-16.5
CCOC(=O)c1c(CC(C)C)csc1NC(C)=O	94.4	-6.2	18.8	0.1	-2.9	-24.0
Cc1onc(-c2ccccc2)c1C(=O)Nc1ccc(S(=O)(=O)N2CCCC2)cc1	102.4	4.7	9.6	86.7*	2.4	5.2
CCOC(=O)Nc1ccc2c(CN3C(=O)NC4(CCCC4)C3=O)cc(=O)oc2c1	x	-4.2	x	x	-0.5	x
CN(Cc1ccccc1)c1nc2c(c(=O)[nH]c(=O)n2C)n1C	105.3	3.8	20.1	-0.3	1.5	-3.9
COC(=O)c1cc(S(=O)(=O)Nc2cc(OC)cc(OC)c2)cn1C	98.7	0.5	7.7	-0.1	2.0	0.9
CCOC(=O)c1c(NC(=O)CN2C(=O)NC3(CCCCC3)C2=O)sc(C)c1-c1ccc(C)cc1	93.0	2.7	5.2	0.5	-0.9	25.5
CC(C(=O)OCC(=O)Nc1ccc2c(c1)OCO2)N1C(=O)c2ccccc2C1=O (stereo unspecified)	74.2	21.7*	2.8	0.2	2.4	4.7
CCOC(=O)C1=C(c2ccccc2)OC(N)=C(C#N)C1C(C)C (stereo unspecified)	102.3	49.8*	9.4	0.8	0.9	-8.2
CC(c1nnnn1C1CCCCC1)N(Cc1ccccc1)Cc1cccnc1 (stereo unspecified)	100.4	15.6	32.0	-0.1	-0.8	38.2
O=[N+]([O-])c1nn(-c2ccccc2)[n+]([O-])c1N1CCN(c2ccccc2F)CC1	80.3	9.2	6.1	-0.3	2.5	56.9*
C=CCn1c(NC(=O)c2ccc(C)cc2)nc2ccccc21	100.6	13.0	-7.1	5.1	-1.2	61.3*
CC1=CC(C)(C)Nc2ccc(OC(=O)CN3C(=O)CCC3=O)cc21	82.5	5.3	10.1	-1.8	-2.8	55.9*
CC1(c2nnc(-c3ccc(Cl)cc3)o2)CC(c2cccc(Cl)c2)=NO1 (stereo unspecified)	105.9	25.1*	4.0	-1.0	-0.8	-16.4
CC(C)OC(=O)C(=O)NNc1ccccc1	105.4	9.0	30.7	-0.2	-4.1	57.9*
O=C(CCc1ccc(Oc2cc([N+](=O)[O-])cc([N+](=O)[O-])c2)cc1)NC1CCCC1	90.2	-2.5	14.8	0.0	4.4	62.7*
